Source: ChEMBL document CHEMBL4842326, “Design, synthesis and biological evaluation of 3, 4-disubstituted-imidazolidine-2, 5-dione derivatives as HDAC6 selective inhibitors” (Eur J Med Chem, 2021)
pIC50: −log10 of the molar value. The source made the active and inactive calls. The rule behind the calls is not given here.

Columns and labels:
[1] = test system: HL-60; experiment: Induction of apoptosis in human HL-60 cells assessed as activation of caspase-3 at 3 uM measured by fluorescence assay; assay type: functional, cell-based
[2] = test system: HL-60; experiment: Induction of apoptosis in human HL-60 cells assessed as late apoptotic cells at 3 uM after 48 hrs by Annexin V-FITC/propidium iodide staining based flow cytometric analysis (reference value: 1.45%); assay type: functional
Method in brief: (§1)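 HL-60 cells (1 × 10^6/well) exposed 48 h to compound dilutions, collected, PBS-washed, resuspended in Annexin V-FITC binding buffer, stained with propidium iodide and Annexin V-FITC for 15 min, then analysed by flow cytometry.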

[3] = test system: NCI-H929; experiment: Antiproliferative activity against human NCI-H929 cells assessed as inhibition of cell proliferation after 48 hrs by MTT assay; assay type: functional, cell-based; conditions: NCI-H929, 48 h
Method in brief: (§2)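 Leukemia/myeloma lines grown in RPMI1640 with 10% FBS at 37 °C, 5% CO2; seeded at 3500–4000 cells/well, cultured overnight, then exposed to serial dilutions for 48 h.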

[4] = test system: HL-60; experiment: Induction of apoptosis in human HL-60 cells assessed as necrotic cells at 3 uM after 48 hrs by Annexin V-FITC/propidium iodide staining based flow cytometric analysis (reference value: 0.017%); assay type: functional; method in brief: as §1
[5] = test system: HL-60; experiment: Induction of mitochondrial membrane potential depolarization in human HL-60 cells at 3 uM by fluorescence assay; assay type: functional, cell-based; conditions: time hrs <=24, TDE = time-dependent effect
Method in brief: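 HL-60 cells (1 × 10^6) seeded overnight, exposed to compound or vehicle (0.2% DMSO) for the indicated times, then loaded with TMRE (100 nM) 30 min at 37 °C; washed three times in PBS, fluorescence read at Ex 540/Em 579 nm.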

[6] = molecular target: T1, Protein deacetylase HDAC6 (Homo sapiens) (UniProt Q9UBN7); experiment: Inhibition of HDAC6 in human HL-60 cells assessed as increase in acetylation of alpha tubulin by Western blot analysis; assay type: cell-based; conditions: TDE = time-dependent effect
T1 sequence (whole entry): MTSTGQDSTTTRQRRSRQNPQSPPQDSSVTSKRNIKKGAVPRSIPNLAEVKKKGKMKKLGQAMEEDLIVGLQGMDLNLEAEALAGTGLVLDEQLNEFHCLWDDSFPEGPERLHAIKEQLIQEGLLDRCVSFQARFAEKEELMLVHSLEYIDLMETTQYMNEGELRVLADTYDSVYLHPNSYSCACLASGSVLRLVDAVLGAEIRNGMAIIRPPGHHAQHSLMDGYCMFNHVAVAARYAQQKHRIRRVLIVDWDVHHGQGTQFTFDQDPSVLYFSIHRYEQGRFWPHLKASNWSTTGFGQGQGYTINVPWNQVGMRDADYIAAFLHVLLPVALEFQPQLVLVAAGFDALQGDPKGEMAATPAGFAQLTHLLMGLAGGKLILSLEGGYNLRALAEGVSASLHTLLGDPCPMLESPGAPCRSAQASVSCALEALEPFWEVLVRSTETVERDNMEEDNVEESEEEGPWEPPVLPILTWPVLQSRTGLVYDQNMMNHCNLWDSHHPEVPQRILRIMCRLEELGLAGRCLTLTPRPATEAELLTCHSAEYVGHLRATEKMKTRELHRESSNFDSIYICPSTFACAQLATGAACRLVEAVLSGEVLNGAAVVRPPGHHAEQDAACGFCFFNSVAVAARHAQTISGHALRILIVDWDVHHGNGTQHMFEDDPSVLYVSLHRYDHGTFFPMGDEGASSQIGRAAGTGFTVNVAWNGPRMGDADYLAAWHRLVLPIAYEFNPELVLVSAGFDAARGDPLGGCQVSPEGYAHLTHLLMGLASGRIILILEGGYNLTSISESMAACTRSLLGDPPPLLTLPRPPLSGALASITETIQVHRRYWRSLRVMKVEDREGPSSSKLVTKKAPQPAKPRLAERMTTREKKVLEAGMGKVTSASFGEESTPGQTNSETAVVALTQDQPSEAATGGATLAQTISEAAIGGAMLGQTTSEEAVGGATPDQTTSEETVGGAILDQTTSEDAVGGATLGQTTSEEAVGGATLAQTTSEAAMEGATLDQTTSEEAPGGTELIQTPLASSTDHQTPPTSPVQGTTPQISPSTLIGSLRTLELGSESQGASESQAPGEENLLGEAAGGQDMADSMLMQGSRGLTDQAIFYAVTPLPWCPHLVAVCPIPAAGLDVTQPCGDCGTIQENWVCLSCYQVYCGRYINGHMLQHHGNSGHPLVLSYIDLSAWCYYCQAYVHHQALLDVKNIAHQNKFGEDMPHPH
Method in brief: (§3)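 HL-60 cells treated 12 h or 24 h, pelleted, lysed in RIPA with 1 mM PMSF on ice 30 min, cleared at 4 °C; lysates run on 12.5% SDS-PAGE, blotted to PVDF, blocked in 5% milk 1 h, probed overnight at 4 °C for acetyl-α-tubulin, acetyl-H3 and GAPDH, secondary 1 h, ECL detection.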

[7] = molecular target: Histone deacetylase 1 (Homo sapiens, UniProt Q13547); experiment: Inhibition of HDAC1 (unknown origin) using Ac-LeuGlyLys(Ac)-AMC as substrate preincubated for 10 mins followed by substrate addition and further incubated for incubated for 1 hrs by fluorescence microtiter plate reader assay
Sequence of Histone deacetylase 1 (Q13547 whole entry): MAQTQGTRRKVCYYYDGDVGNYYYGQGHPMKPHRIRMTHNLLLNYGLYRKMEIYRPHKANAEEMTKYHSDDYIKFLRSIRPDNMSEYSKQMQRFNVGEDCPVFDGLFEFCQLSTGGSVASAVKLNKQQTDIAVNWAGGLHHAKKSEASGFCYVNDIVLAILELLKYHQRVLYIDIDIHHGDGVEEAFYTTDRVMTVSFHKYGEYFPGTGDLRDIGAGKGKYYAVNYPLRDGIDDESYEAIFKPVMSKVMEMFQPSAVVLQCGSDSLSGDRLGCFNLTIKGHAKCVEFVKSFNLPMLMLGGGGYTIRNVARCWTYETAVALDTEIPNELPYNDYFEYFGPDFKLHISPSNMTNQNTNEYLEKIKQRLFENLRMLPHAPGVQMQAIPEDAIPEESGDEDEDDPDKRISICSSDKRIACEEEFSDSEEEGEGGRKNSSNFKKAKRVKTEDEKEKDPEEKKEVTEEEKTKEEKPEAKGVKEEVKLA

[8] = molecular target: T1, Protein deacetylase HDAC6 (Homo sapiens); experiment: Potency index, ratio of tubastatin-A IC50 to test compound IC50 for HDAC6 (unknown origin) using Ac-LeuGlyLy-s(Ac)-AMC as substrate preincubated for 10 mins followed by substrate addition and further incubated for 2 hrs by fluorescence microtiter plate reader assay
[9] = molecular target: T2, Histone deacetylase 8 (Homo sapiens, UniProt Q9BY41); experiment: Inhibition of HDAC8 (unknown origin) using Ac-LeuGlyLys(tfa)-AMC as substrate preincubated for 10 mins followed by substrate addition and further incubated for incubated for 1 hrs by fluorescence microtiter plate reader assay
T2 sequence (Q9BY41 whole entry): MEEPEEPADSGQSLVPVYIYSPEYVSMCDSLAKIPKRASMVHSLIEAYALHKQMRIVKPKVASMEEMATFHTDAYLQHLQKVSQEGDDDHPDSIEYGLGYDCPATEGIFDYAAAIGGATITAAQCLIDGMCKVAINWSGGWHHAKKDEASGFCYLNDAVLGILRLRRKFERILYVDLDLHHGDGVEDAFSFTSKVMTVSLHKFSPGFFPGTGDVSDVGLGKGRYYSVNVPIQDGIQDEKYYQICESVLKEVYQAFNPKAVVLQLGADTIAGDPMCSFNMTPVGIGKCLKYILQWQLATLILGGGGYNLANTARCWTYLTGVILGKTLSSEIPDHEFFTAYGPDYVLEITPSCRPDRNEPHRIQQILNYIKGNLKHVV

[10] = test system: HL-60; experiment: Induction of apoptosis in human HL-60 cells assessed as early apoptotic cells at 3 uM after 48 hrs by Annexin V-FITC/propidium iodide staining based flow cytometric analysis (reference value: […]%); assay type: functional
[11] = species: Homo sapiens; experiment: Selectivity ratio of IC50 for HDAC2 (unknown origin) to IC50 for HDAC6 (unknown origin)
[12] = test system: HEL; experiment: Antiproliferative activity against human HEL cells assessed as inhibition of cell proliferation after 48 hrs by MTT assay; assay type: functional, cell-based; method in brief: as §2
[13] = molecular target: T1, Protein deacetylase HDAC6 (Homo sapiens); experiment: Inhibition of HDAC6 in human HL-60 cells assessed as increase in acetylation of alpha tubulin measured up to 24 hrs by Western blot analysis; assay type: cell-based; conditions: time hrs <=24; method in brief: as §3

pIC50 [3]: 5.12
inhibition [6]: Tde
pIC50 [7]: 4.93
Ratio IC50 [8]: 12
pIC50 [9]: 5.46
Ratio IC50 [11]: 5860
inhibition [13]: Dose-Dependent Effect
SMILES: O=C(NO)c1ccc(CN2C(=O)C(Cc3ccccc3)N(Cc3cccnc3)C2=O)cc1 (racemic)
Activity [1]: Active
Activity [2]: 10%
Activity [4]: 0.035%
Activity [5]: Tde
Activity [10]: 10.5%
pIC50 [12]: 5.34
